Reference: the RNAGym collection of RNA variant scans (doi:10.1126/science.aae0568)
Variants at the floor of the assay were thinned out.

B1: tRNA (parent)
chain: GUUCCGUUGGCGUAAUGGUAACGCGUCUCCCUCCUAAGGAGAAGACUGCGGGUUCGAGUCCCGUACGGAACG

Variants of: B1
Assay: yeast fitness relative to wild type (ratio to wild type); higher = fitter; tRNA-Arg(CCU), competitive growth, 37 C, YPD
Summary of the method: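 Amplicons of the tRNA-Arg(CCU) gene were sequenced, 100-nucleotide paired-end, from the start population and from each end population of a pooled yeast competition. The competition, in six parallel replicates, lasted 24 hours in YPD at 37°C. Fitness relative to wild type was calculated from changes in genotype frequencies. Genotypes had to have ≥ 100 starting reads, and estimates < 0.5 were set to 0.5.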

Variant	yeast fitness
C4A G23A	0.89
C4A G23C	0.77
C4A G18C C29A C31A C66U	≤ 0.5
C4A U7C A45C C61G	≤ 0.5
C4A C22G C33G U54G	≤ 0.5
C4A C22A C29U A69U	≤ 0.5
C4A U8A G12C U19C C30U U47A A65U	≤ 0.5
C4A C29U C31G C33A	≤ 0.5
C4A C5G C24G C29U	≤ 0.5
C4A C27A G38A C62A	≤ 0.5
C4A G9A G18C C22A G50C A65C	≤ 0.5
C4A C5G U8A C30A C62A	≤ 0.5
C4A G18C C29A C31A A57G	≤ 0.5
C4A C11U G41A C60G A65G	≤ 0.5
C4A C66U A69C	0.585
C4A C61U G68A	0.541
C4A U7A A14G G17C A36G C61U	≤ 0.5
C4A C11G C31A A42G C66A	≤ 0.5
C4A G17C C31G A37C	0.748
C4A U8A C24U G44A A70C	≤ 0.5
C4A C11A C29G A40G C62G	≤ 0.5

Variant	yeast fitness
C4A G17C G23C U53A	≤ 0.5
C4A G12C U13G C30U G58C	≤ 0.5
C4A G6A A45U G58A A65G	≤ 0.5
C4A G6C U8A A20C A21U C31A C33U C46U A57G	≤ 0.5
C4A C5G C46G	≤ 0.5
C4A C33A A36C G67A	≤ 0.5
C4A U13A A21G G58C G68A	0.607
C4A C61G G63A	≤ 0.5
C4A G18A G44C C46U C49U	≤ 0.5
C4A C49G	0.704
C4A C49U	0.877
C4A C11G G18C C27G	≤ 0.5
C4A G23A U28A A57G	≤ 0.5
C4A C34U G51C A57C	≤ 0.5
C4A G25C U26A C61A	≤ 0.5
C4A C5G U54A C62U	0.536
C4A C29G A36U U53C	≤ 0.5
C4A G6A U64A	≤ 0.5
C4A G23C G50A A57G	0.62
C4A G12C U19C C22U C24G A43U C61A	≤ 0.5
C4A C5U G39C A42C G52C C62U	≤ 0.5

Variant	yeast fitness
C4A C11A U13C U28G A43G	≤ 0.5
C4A U8C G58A	≤ 0.5
C4A C46A G56A	0.736
C4A G52C C62U	≤ 0.5
C4A G17A G41A A57C	≤ 0.5
C4A G9C C31A G41A	0.773
C4A G38A	0.805
C4A C55U A57U U64G	≤ 0.5
C4A U8A G17C C31U	0.558
C4A G17A C30A	≤ 0.5
C4A C29G G38C	≤ 0.5
C4A G18A U59G	0.657
C4A G12A C34G C66U	≤ 0.5
C4A G17C G51C G58A	≤ 0.5
C4A G10C G58A	0.713
C4A G23A C30U C31G A40C	≤ 0.5
C4A G18A C29U C66A	≤ 0.5
C4A C29A C34A C62U	≤ 0.5
C4A C31G G51C	0.524
C4A U8A C24U C55U G68C	≤ 0.5
C4A C30G U47C C49G	≤ 0.5

Variant	yeast fitness
C4A C27U C33U A36U G63C	≤ 0.5
C4A G6A A69U	0.623
C4A C29G U47G U59G	≤ 0.5
C4A C30A A37C G58A A70U	≤ 0.5
C4A G18C C29A C31A A70C	≤ 0.5
C4A G23A G25C G51A	0.607
C4A C24U A65U	≤ 0.5
C4A C34U G38C C49G	≤ 0.5
C4A C11A	0.6
C4A G17A A42U C55G	≤ 0.5
C4A G17A C60G A70G	≤ 0.5
C4A G25A C29A A37G G50C U59A	≤ 0.5
C4A C24U C29U U32C U54C	≤ 0.5
C4A G23A C31G A40C G48C C66A	≤ 0.5
C4A G39A G52C C55G	≤ 0.5
C4A G9A	0.907
C4A C34G G68A	≤ 0.5
C4A G9A U16A A40G C46U	≤ 0.5
C4A C29U	0.763
C4A C29G	0.618
